Calls of active or inactive are those of the source.
Experiments:
[1] = target: T1, Transient receptor potential cation channel subfamily V member 3 (Mus musculus) (UniProt Q8K424); experiment: Agonist activity at mouse TRPV3 expressed in HEK293 cells assessed as increase in calcium influx at 10 uM incubated for 1 min by Fluo-4-AM dye based FLIPR assay; assay type: cell-based
T1 sequence (whole entry): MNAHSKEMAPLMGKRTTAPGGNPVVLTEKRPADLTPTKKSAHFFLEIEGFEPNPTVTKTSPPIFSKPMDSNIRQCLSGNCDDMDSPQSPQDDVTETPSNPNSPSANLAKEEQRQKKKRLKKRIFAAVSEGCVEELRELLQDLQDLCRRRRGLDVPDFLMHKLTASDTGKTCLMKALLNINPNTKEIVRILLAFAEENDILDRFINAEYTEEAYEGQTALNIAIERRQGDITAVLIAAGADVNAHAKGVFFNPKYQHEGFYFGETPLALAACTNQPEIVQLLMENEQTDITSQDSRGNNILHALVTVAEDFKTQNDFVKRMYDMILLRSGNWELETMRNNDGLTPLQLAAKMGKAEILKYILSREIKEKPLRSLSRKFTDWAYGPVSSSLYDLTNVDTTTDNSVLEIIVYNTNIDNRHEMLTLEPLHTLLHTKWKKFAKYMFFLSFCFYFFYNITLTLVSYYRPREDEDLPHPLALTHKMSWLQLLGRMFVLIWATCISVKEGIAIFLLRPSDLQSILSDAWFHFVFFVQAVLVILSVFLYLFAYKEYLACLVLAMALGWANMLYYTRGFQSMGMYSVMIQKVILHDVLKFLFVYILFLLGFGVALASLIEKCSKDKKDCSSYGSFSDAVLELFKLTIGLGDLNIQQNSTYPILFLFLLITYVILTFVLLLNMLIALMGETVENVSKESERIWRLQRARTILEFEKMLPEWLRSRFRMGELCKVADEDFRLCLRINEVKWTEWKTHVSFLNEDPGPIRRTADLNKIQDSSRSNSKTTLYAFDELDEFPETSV

[2] = test system: Mus musculus; experiment: Induction of hypothermia in ICR mouse assessed as decrease in body temperature at 3 mg/kg, ip measured after 30 mins; assay type: functional, organism-based
[3] = Drug uptake in porcine skin assessed as dermal accumulation applied topically as carbopol-gel with 1% formulation measured for 8 hrs by Franz diffusion cell based in vitro transdermal delivery test; assay type: ADME, tissue-based, Sus scrofa, Zone of skin; details: pig
[4] = Systemic drug absorption in porcine skin assessed as drug accumulation in acceptor Franz cell applied topically as carbopol-gel with 1% formulation measured for 8 hrs by Franz diffusion cell based in vitro transdermal delivery test; assay type: ADME, tissue-based, Sus scrofa, Zone of skin; details: pig
[5] = Toxicity in ICR mouse assessed as skin irritation by measuring ear scratching administered topically and measured for 30 mins; details: in vivo, topical_or_ocular, 0.5 h
Summary of the method: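 Ear scratching test: a solution of the agent was applied to mouse ears, and scratching movements were counted over the following 30 min.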

[6] = Toxicity in ICR mouse assessed as ear edema administered topically and measured after 30 mins; details: in vivo, topical_or_ocular, 0.5 h
Summary of the method: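 Ear swelling test: a solution of the agent was applied to mouse ears, and ear punch biopsies were collected 30 min later and weighed.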

[7] = Toxicity in ip dosed ICR mouse administered as single dose; assay type: organism-based; details: in vivo
[8] = Toxicity in po dosed ICR mouse administered as single dose; assay type: organism-based; details: in vivo
[9] = test system: Rattus norvegicus; experiment: Analgesic activity in ip dosed L5/L6 spinal nerve ligation-induced neuropathic pain Sprague-Dawley rat model assessed as increase in paw withdrawal threshold in response to von frey filament compound administered at day 14 after ligation and measured up to 1.5 hrs after drug dosing by up and down method; assay type: functional
Summary of the method: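 Rat spinal nerve ligation model of neuropathic pain. Compound was given i.p. at 1, 2, 5 or 10 mg/kg; a gabapentin 65 mg/kg i.p. arm and a saline i.p. arm were run alongside. Von Frey withdrawal thresholds were taken pre-surgery and on days 1, 7 and 14, then at 0.5, 1 and 1.5 h post-dose. Mean±SEM, n=7-8.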

[10] = test system: Mus musculus; experiment: Analgesic activity in ip dosed formalin-induced nociception ICR mouse model assessed as reduction in pain behaviour by measuring less licking of formalin injected hind paw pretreated with compound 30 mins prior to formalin induction by formalin test; assay type: functional
Summary of the method: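 Mice were dosed i.p. with 0.1–10 mg/kg, with vehicle and gabapentin (50, 100 mg/kg i.p.) arms. 2% formalin was injected into the dorsal hindpaw, and paw-licking time was recorded for the first phase (5 min) and the second phase (20–30 min). ED50 was taken from the dose–response. Mean±SEM, n=8.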

[11] = target: Transient receptor potential cation channel subfamily M member 8 (Mus musculus) (UniProt Q8R4D5); experiment: Agonist activity at mouse TRPM8 expressed in HEK293 cells assessed as increase in calcium influx at 1 uM incubated for 1 min by Fluo-4-AM dye based FLIPR assay; assay type: cell-based
[12] = target: Transient receptor potential cation channel subfamily A member 1 (Homo sapiens) (UniProt O75762); experiment: Agonist activity at human TRPA1 expressed in HEK293 cells assessed as increase in calcium influx at 100 uM incubated for 1 min by Fluo-4-AM dye based FLIPR assay; assay type: cell-based
Summary of the method: (§1)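 Intracellular calcium influx read by FLIPR in cells individually transfected with TRPV1, hTRPA1, mTRPA1, mTRPV3 or mTRPM8. Each transfected line was also challenged with its own reference TRP-family agonist as a responsiveness check.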

[13] = target: Transient receptor potential cation channel subfamily A member 1 (Mus musculus) (UniProt Q8BLA8); experiment: Agonist activity at mouse TRPA1 expressed in HEK293 cells assessed as increase in calcium influx at 1 uM incubated for 1 min by Fluo-4-AM dye based FLIPR assay; assay type: cell-based; summary of the method: as §1
Sequence of Transient receptor potential cation channel subfamily A member 1 (Mus musculus) (Q8BLA8 whole entry): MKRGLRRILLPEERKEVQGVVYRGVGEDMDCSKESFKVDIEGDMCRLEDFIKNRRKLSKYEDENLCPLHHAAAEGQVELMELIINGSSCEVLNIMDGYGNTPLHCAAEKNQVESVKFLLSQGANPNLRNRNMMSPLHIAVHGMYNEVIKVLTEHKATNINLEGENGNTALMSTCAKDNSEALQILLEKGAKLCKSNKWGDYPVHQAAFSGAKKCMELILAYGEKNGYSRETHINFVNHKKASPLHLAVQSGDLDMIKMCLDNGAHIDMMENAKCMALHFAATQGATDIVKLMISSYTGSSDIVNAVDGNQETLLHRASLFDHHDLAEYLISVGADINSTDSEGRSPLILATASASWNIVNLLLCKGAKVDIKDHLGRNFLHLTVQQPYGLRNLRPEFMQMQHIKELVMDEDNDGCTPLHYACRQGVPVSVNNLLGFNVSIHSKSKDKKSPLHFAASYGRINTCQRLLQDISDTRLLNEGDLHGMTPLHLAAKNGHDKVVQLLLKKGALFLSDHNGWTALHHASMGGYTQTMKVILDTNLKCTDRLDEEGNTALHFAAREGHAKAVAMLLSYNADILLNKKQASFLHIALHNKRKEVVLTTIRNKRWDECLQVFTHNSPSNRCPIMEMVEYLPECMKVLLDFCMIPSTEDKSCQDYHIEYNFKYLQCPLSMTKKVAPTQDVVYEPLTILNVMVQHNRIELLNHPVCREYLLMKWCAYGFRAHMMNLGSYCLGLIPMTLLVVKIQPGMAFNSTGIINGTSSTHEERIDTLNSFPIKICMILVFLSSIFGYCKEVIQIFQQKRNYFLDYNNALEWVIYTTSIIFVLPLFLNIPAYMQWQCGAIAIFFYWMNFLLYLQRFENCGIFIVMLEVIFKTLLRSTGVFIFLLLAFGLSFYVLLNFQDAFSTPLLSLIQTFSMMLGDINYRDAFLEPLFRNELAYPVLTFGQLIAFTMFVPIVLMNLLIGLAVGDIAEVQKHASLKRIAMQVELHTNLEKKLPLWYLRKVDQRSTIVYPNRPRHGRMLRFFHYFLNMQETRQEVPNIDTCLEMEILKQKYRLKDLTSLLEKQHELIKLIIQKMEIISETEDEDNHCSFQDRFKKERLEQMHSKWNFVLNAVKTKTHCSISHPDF

Sequence of Transient receptor potential cation channel subfamily A member 1 (Homo sapiens) (O75762 whole entry): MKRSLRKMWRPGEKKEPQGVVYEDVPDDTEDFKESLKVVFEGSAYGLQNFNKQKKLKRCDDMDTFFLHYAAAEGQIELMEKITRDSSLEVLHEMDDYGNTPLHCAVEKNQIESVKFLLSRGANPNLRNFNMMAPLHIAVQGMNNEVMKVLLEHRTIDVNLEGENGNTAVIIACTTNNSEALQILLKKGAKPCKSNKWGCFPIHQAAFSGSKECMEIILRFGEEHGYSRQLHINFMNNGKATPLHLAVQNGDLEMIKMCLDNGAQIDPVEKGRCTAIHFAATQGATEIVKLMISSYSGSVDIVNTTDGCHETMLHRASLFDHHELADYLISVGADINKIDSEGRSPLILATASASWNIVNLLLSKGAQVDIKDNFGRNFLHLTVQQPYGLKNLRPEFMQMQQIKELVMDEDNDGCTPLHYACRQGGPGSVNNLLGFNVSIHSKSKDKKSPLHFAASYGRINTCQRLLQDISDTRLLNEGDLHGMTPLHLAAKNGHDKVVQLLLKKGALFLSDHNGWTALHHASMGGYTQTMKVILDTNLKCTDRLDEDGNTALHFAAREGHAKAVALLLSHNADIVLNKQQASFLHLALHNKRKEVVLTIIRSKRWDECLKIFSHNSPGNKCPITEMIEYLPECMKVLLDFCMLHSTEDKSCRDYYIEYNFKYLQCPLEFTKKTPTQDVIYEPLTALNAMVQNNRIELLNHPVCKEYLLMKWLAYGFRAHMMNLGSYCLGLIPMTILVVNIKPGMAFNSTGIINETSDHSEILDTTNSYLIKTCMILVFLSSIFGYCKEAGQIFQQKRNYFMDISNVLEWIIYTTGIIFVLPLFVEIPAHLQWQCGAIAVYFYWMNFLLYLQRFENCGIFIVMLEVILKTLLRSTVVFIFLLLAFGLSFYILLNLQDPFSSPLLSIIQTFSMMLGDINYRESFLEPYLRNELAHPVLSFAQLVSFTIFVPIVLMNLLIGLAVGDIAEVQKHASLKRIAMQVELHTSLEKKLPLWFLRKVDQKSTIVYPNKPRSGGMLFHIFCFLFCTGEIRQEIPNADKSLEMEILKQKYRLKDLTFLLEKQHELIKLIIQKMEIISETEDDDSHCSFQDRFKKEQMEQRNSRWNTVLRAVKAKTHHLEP
Sequence of Transient receptor potential cation channel subfamily M member 8 (Mus musculus) (Q8R4D5 whole entry): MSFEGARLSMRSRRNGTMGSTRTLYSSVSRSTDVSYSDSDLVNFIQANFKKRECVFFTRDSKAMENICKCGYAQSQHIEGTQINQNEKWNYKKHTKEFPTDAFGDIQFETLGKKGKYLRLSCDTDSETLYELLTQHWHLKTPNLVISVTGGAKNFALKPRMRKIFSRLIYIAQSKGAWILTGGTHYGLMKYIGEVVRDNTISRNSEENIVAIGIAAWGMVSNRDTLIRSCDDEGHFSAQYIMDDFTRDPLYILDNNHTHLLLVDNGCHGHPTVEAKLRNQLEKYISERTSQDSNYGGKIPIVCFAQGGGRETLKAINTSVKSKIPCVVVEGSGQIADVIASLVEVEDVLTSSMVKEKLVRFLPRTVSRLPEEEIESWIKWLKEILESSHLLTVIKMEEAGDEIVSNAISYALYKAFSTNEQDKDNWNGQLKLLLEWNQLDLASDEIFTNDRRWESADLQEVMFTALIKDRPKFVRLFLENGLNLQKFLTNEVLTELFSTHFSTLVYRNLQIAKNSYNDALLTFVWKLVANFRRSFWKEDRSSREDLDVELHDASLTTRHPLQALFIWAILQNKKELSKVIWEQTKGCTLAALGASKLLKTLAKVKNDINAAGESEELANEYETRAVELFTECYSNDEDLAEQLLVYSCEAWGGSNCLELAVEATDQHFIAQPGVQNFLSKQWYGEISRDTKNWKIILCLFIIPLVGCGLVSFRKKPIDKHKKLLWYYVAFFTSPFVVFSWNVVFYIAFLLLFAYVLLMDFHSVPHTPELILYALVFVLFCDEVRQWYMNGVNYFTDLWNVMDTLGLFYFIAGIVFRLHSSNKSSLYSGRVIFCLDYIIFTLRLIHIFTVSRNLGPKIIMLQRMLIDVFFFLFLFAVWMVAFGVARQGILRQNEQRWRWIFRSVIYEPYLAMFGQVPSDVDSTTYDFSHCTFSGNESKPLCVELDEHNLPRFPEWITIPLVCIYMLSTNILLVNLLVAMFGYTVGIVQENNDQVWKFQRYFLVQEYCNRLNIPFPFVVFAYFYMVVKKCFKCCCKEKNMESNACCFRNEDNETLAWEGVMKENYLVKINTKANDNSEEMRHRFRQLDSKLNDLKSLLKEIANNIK

Compound: CC12CCC(CC1=O)C2(C)C (stereo not drawn)
- Activity [1]: Active

Compound: COc1cc(CNC(=O)CCCC/C=C/C(C)C)ccc1O [CAPSAICIN]
- Activity [2]: Active
- Drug uptake [3]: Active
- Drug absorption [4]: Active
- Activity [5]: Toxic
- Activity [6]: Toxic
- LD50 [7]: 7.5 mg/kg
- LD50 [8]: 119 mg/kg

Compound: NCC1(CC(=O)O)CCCCC1 [GABAPENTIN]
- ED50 [9]: ≥ 30 mg/kg
- ED50 [10]: ≥ 40 mg/kg

Compound: CC1CCC(C(C)C)C(O)C1 (stereo not drawn)
- Activity [11]: Active

Compound: O=C/C=C/c1ccccc1
- Activity [12]: Active
- Activity [13]: Active

From ChEMBL document CHEMBL4376835, “Discovery of Nonpungent Transient Receptor Potential Vanilloid 1 (TRPV1) Agonist as Strong Topical Analgesic” (J Med Chem, 2020)
